Columns and labels:
[1] = molecular target: T1, Protein deacetylase HDAC6 (Homo sapiens, UniProt Q9UBN7); assay: Inhibition of full length recombinant human N-terminal GST-tagged HDAC6 expressed in baculovirus infected insect cells using RHK-K(Ac)-AMC as substrate after 90 mins by fluorescence assay
T1 sequence (Q9UBN7 whole entry): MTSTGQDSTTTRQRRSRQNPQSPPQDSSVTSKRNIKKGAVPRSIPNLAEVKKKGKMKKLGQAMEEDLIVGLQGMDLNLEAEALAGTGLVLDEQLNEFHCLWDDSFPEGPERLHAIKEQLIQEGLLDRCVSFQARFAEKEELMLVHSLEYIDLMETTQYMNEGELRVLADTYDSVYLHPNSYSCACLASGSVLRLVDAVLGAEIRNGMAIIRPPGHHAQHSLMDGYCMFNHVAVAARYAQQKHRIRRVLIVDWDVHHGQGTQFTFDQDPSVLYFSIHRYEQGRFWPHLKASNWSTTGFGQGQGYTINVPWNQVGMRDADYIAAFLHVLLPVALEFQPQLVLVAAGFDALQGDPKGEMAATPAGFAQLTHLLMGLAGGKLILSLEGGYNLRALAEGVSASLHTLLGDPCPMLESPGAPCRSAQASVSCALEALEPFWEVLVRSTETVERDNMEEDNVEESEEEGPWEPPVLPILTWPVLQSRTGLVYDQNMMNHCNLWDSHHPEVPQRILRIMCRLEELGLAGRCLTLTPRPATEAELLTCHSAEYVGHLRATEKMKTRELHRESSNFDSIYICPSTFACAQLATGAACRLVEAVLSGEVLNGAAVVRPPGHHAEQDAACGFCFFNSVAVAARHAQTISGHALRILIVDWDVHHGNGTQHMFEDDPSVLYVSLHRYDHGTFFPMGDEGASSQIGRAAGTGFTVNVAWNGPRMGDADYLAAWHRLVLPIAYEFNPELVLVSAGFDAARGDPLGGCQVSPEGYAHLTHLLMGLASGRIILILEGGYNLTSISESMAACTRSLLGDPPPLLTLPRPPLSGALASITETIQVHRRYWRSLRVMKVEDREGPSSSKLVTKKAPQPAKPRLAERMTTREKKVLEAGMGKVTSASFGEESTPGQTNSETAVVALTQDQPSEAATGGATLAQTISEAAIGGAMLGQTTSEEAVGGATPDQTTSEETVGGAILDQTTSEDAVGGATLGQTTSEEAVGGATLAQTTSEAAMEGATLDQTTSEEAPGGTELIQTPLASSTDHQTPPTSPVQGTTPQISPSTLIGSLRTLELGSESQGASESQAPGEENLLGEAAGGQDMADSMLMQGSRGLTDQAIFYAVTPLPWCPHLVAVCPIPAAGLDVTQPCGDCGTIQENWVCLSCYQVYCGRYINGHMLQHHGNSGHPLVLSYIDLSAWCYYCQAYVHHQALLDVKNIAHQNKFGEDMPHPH

[2] = molecular target: Histone deacetylase 4 (Homo sapiens, UniProt P56524); assay: Inhibition of recombinant human C-terminal His-tagged/N-terminal GST-tagged HDAC4 (627 to 1084 residues) expressed in insect cells using Boc-K(Ac)-AMC as substrate after 60 mins by fluorescence assay
[3] = molecular target: T2, Histone deacetylase 8 (Homo sapiens, UniProt Q9BY41); assay: Inhibition of recombinant human C-terminal His-tagged/N-terminal Strep2-tagged HDAC8 (1 to 377 residues) expressed in insect cells using RHK-K(Ac)-AMC as substrate after 60 mins by fluorescence assay
T2 sequence (Q9BY41 whole entry): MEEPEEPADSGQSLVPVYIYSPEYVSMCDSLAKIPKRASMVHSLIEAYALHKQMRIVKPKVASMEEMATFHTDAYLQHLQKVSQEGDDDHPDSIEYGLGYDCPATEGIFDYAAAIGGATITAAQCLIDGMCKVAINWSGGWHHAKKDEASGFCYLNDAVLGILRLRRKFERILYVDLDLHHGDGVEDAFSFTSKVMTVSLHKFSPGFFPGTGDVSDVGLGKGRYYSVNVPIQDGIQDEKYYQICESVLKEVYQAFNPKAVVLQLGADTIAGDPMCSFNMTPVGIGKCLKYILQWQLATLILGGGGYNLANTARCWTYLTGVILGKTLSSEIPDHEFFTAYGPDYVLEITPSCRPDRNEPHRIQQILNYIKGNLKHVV

[4] = molecular target: T3, Polyamine deacetylase HDAC10 (Homo sapiens, UniProt Q969S8); assay: Inhibition of human HDAC10 using RHKKAc as substrate
T3 sequence (Q969S8 whole entry): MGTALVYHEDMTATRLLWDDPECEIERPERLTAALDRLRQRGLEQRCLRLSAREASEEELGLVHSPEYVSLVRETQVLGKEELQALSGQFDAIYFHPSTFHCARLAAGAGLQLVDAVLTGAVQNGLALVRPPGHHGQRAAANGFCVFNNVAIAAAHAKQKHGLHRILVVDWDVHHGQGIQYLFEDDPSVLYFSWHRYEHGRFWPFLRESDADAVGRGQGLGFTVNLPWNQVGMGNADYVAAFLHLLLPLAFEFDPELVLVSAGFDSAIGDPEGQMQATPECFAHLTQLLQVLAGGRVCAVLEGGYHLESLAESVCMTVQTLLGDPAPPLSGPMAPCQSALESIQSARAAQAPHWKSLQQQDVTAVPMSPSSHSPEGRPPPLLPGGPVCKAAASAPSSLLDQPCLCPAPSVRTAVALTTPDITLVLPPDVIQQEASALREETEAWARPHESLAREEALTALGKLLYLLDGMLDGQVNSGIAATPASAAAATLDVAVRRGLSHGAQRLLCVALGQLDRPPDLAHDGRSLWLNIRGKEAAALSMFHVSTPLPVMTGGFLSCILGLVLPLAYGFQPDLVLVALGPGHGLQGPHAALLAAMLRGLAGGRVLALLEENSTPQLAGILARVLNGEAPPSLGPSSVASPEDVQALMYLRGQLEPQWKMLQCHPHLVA

[5] = tested on: RPMI-8226; assay: Antiproliferative activity against human RPMI8226 cells after 48 hrs by SRB assay; format: functional; settings: RPMI-8226, 48 h
Procedure, shortened: (§1)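 Cells were exposed to test compounds at the indicated concentrations for 48 h. They were then fixed with 10% trichloroacetic acid, stained 30 min with 0.4% SRB in 1% AcOH, and washed with 1% AcOH. Bound dye was solubilized in 10 mM Tris base and OD read at 510 nm. Lines cultured in RPMI 1640 with 20% FBS and penicillin/streptomycin, 37°C, 5% CO2.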

[6] = Antiproliferative activity against human HS5 cells after 48 hrs by SRB assay; format: cell-based; procedure, shortened: as §1

Chain of Histone deacetylase 4 (P56524 whole entry, the tested form may be a part): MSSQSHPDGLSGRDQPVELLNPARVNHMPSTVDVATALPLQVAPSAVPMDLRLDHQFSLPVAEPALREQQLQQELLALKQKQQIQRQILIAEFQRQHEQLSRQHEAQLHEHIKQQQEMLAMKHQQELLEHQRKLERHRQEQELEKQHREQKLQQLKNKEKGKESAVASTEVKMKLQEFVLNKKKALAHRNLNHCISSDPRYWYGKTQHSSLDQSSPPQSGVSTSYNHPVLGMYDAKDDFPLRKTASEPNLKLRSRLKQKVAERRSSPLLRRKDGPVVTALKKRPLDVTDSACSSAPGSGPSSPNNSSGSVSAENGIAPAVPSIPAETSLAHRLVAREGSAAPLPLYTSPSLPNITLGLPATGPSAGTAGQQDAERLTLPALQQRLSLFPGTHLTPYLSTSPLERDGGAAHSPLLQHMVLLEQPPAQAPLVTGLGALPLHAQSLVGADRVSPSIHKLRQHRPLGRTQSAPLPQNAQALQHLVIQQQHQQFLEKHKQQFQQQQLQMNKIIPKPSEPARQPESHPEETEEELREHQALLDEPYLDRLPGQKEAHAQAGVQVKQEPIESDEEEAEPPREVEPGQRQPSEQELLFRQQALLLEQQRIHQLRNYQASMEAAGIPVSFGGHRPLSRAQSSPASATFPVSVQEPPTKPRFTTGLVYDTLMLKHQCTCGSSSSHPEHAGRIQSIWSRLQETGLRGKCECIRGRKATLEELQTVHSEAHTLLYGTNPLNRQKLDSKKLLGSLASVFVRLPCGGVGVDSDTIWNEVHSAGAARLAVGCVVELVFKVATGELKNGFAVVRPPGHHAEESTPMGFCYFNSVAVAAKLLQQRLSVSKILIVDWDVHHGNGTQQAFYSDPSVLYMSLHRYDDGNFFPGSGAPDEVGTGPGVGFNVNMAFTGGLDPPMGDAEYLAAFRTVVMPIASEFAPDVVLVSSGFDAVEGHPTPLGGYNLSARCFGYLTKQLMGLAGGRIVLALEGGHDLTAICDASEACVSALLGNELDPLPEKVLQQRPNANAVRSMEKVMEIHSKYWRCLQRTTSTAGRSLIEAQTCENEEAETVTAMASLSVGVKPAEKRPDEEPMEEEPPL

Row | SMILES | IC50 [1] [µM] | IC50 [2] [µM] | IC50 [3] [µM] | IC50 [4] [µM] | GI50 [5] [µM] | GI50 at 48 h [6] [µM]
1 | O=C(NO)c1ccc(CNc2cccc3ncccc23)cc1 | 0.000795 | 4.82 | 0.636 | 1.26 | 11 | > 100
2 | O=C(NO)c1ccc(CNc2cccc3cccnc23)cc1 | 0.000291 | 4.44 | 1.19 | 9.79 | 7.49 | > 100

Reference: ChEMBL document CHEMBL4024792, “(N-Hydroxycarbonylbenylamino)quinolines as Selective Histone Deacetylase 6 Inhibitors Suppress Growth of Multiple Myeloma in Vitro and in Vivo” (J Med Chem, 2018)
